The target of data set [1] is T1, recombinant E. coli DXR enzyme (EcDXR) (Escherichia coli, UniProt P45568).
T1 sequence (P45568 1-398): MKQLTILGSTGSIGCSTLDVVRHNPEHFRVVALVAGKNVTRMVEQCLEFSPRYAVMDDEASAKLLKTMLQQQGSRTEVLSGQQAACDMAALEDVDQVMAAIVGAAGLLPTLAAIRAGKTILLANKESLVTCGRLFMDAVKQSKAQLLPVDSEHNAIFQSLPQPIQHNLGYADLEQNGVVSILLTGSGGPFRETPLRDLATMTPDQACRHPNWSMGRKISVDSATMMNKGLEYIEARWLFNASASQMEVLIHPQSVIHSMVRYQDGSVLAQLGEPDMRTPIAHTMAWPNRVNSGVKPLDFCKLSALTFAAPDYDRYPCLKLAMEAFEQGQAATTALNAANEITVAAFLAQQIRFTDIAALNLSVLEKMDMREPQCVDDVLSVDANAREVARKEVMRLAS
Briefly: DXR enzyme inhibition assay. Type of data set: biochemical. As to conditions: for inhibition at 50 µM: read-out: % Inhibition at 50 μM, EcDXR, 50 μM; for inhibition at 100 µM: read-out: % Inhibition at 100 μM, in vitro EcDXR inhibition, 100 μM. A digest of the protocol: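 Recombinant E. coli DXR, assayed with a commercial kit following the vendor protocol. Test compound from a DMSO stock; final DMSO ~0.2% v/v or lower. Enzyme and compound pre-incubated with shaking for 10 minutes, then DXP added to start the reaction. NADPH consumption read kinetically at 340 nm. Inhibition taken at a single level or across five levels for IC50. IC50 from one representative experiment run in duplicate.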

In data set [2] the test system is M. tuberculosis H37Rv mc^2 6206. As to the kind of experiment: Screening against M. tuberculosis and MIC by Alamar Blue assay. Type of data set: cell-based. To be noted: for MIC: Mycobacterium tuberculosis, H37RV, read-out: MIC against M. tuberculosis. For orientation: Alamar Blue is a resazurin reagent that responds to reducing activity.
Data set [3] can be described thus: Dilution of DMSO stock with the aqueous assay buffer. Type of data set: physicochemical. As to conditions: dilution for the 50 μM enzyme assay.
For data set [4], the system named is E. coli. As to the kind of experiment: Screening against ESKAPE pathogens: E. coli. The data set is classed as cell-based. A digest of the protocol:
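E. coli grown in LB at 37 °C with shaking at 200 rpm to turbidity, then diluted to OD600 0.02. Test compound freshly dissolved in DMSO and added at one of two single levels. Growth judged visually after 24 h at 37 °C against DMSO-treated controls.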

≈ marks a conversion by molar mass, not a printed value.

We go through 23 compounds from publication PMC11362829 (RSC Advances, 2024).

Regarding `O=C(NC(c1ccccc1)P(=O)(O)O)c1ccccc1O` (stereo not drawn) [Compound 20a, ((2-Hydroxybenzamido)(phenyl)methyl)phosphonic acid], in data set [1], the IC50 was found to be 33.2 µM and the inhibition at 50 µM came out at 94.6%. In addition, the “fold less potency than its counterpart 22a” value in data set [1] (EcDXR IC50 compared to 22a) is reported as approximately 2 fold. Besides, the “Effect on M. tuberculosis growth” value in data set [2] (200 μM) is reported as “none of the tested compounds affected M. tuberculosis growth”.
With `O=C(NCP(=O)(O)O)c1ccccc1O` [Compound 20b, ((2-hydroxybenzamido)methyl)phosphonic acid], the “Behaviour during dilution with the aqueous buffer” value in data set [3] is “precipitated during dilution”.
The same measure, in the same setting: with `CC(NC(=O)c1ccccc1O)P(=O)(O)O` (stereo not drawn) [Compound 20c, (1-(2-Hydroxybenzamido)ethyl)phosphonic acid] the entry was “precipitated during dilution”.
On to `O=C(NC(c1cccc2ccccc12)P(=O)(O)O)c1ccccc1O` (stereo not drawn) [Compound 20d, ((2-Hydroxybenzamido)(naphthalen-1-yl)methyl)phosphonic acid], for which, in data set [1], the IC50 was found to be 32.9 µM and the inhibition at 50 µM was 81.3%. Moreover, the “folds less potent than 22d” value in data set [1] (EcDXR IC50 compared to 22d) is approximately 8 fold. Also, the “Effect on M. tuberculosis growth” value in data set [2] (500 μM) is “inhibited M. tuberculosis growth”. Moreover, the MIC in data set [2] was more than 250 µM.
Take `O=C(NC(c1ccc(Cl)c(Cl)c1)P(=O)(O)O)c1ccccc1O` (stereo not drawn) [Compound 20e, ((3,4-Dichlorophenyl)(2-hydroxybenzamido)methyl)phosphonic acid]: the “Effect on M. tuberculosis growth” value in data set [2] (500 μM) was “inhibited M. tuberculosis growth”. In data set [2], the MIC was more than 250 µM. The “Behaviour during dilution with the aqueous buffer” value in data set [3] is recorded as “precipitated during dilution”.
With `O=C(NC(c1ccccc1)P(=O)(O)O)c1cccc(O)c1O` (stereo not drawn) [Compound 21a, ((2,3-Dihydroxybenzamido)(phenyl)methyl)phosphonic acid], the inhibition at 50 µM in data set [1] was 66.5%. Moreover, the “Effect on M. tuberculosis growth” value in data set [2] (200 μM) is given as “none of the tested compounds affected M. tuberculosis growth”.
On to `O=C(NCP(=O)(O)O)c1cccc(O)c1O` [Compound 21b, ((2,3-Dihydroxybenzamido)methyl)phosphonic acid], for which, in data set [1], the inhibition at 50 µM was found to be 68.4%.
Same read-out and setting: in the case of `CC(NC(=O)c1cccc(O)c1O)P(=O)(O)O` (stereo not drawn) [Compound 21c, (1-(2,3-Dihydroxybenzamido)ethyl)phosphonic acid] it was 60.1%; in that of `O=C(NC(c1cccc2ccccc12)P(=O)(O)O)c1cccc(O)c1O` (stereo not drawn) [Compound 21d, ((2,3-Dihydroxybenzamido)(naphthalen-1-yl)methyl)phosphonic acid], 78.5%.
For `O=C(NC(c1ccccc1)P(=O)(O)O)c1ccc2ccccc2c1O` (stereo not drawn) [Compound 22a, ((1-Hydroxy-2-naphthamido)(phenyl)methyl)phosphonic acid], in data set [1], the IC50 is 16.9 µM and the inhibition at 50 µM is 70.9%. Moreover, the “folds lower potency than 22b” value in data set [1] (EcDXR IC50 compared to 22b) was approximately 57 fold. Also, the “Effect on M. tuberculosis growth” value in data set [2] (200 μM) is “none of the tested compounds affected M. tuberculosis growth”.
As to `O=C(NCP(=O)(O)O)c1ccc2ccccc2c1O` [Compound 22b, ((1-Hydroxy-2-naphthamido)methyl)phosphonic acid], in data set [1], the IC50 came to 0.29 µM and the inhibition at 50 µM worked out at 76.3%. Also, in data set [2] (500 μM), the “Effect on M. tuberculosis growth” value is reported as “inhibited M. tuberculosis growth”. Further, in data set [2], the MIC is more than 250 µM. In addition, the “Activity against E. coli” value in data set [4] was “inactive against E. coli”.
`CC(NC(=O)c1ccc2ccccc2c1O)P(=O)(O)O` (stereo not drawn) [Compound 22c, (1-(1-Hydroxy-2-naphthamido)ethyl)phosphonic acid]: the inhibition at 50 µM in data set [1] came out at 84.2%.
As to `O=C(NC(c1cccc2ccccc12)P(=O)(O)O)c1ccc2ccccc2c1O` (stereo not drawn) [Compound 22d, ((1-Hydroxy-2-naphthamido)(naphthalen-1-yl)methyl)phosphonic acid], in data set [1], the IC50 is 4.44 µM and the inhibition at 50 µM is 73.7%. The “fold improvement in IC50 value compared to 22a” value in data set [1] (EcDXR IC50 compared to 22a) is approximately 4 fold. Moreover, the “Effect on M. tuberculosis growth” value in data set [2] (500 μM) is on record as “inhibited M. tuberculosis growth”. Moreover, the MIC in data set [2] worked out at 125 µM (≈ 50.9 µg/mL). In addition, in data set [4], the “Activity against E. coli” value is “inactive against E. coli”.
For the compound `O=C(NC(c1ccccc1)P(=O)(O)O)c1coc2ccccc2c1=O` (stereo not drawn) [Compound 23a, ((4-Oxo-4H-chromene-3-carboxamido)(phenyl)methyl)phosphonic acid], in data set [1], the IC50 was 6.09 µM and the inhibition at 50 µM worked out at 79.8%. Also, the “Effect on M. tuberculosis growth” value in data set [2] (200 μM) is recorded as “none of the tested compounds affected M. tuberculosis growth”.
With `O=C(NCc1ccccc1)c1ccc2ccccc2c1O` [Compound 25a, N-Benzyl-1-hydroxy-2-naphthamide], the “% Inhibition at 50 μM” value in data set [1] (EcDXR, 50 μM) is given as 30.4%. In addition, in data set [1], the inhibition at 50 µM turned out to be 30%.
Regarding `O=C(NCCc1ccccc1)c1ccc2ccccc2c1O` [Compound 25b, 1-Hydroxy-N-phenethyl-2-naphthamide], in data set [1], the inhibition at 50 µM is 4.69%.
Take `O=C(NCCCc1ccccc1)c1ccc2ccccc2c1O` [Compound 25c, 1-Hydroxy-N-(3-phenylpropyl)-2-naphthamide]: the inhibition at 50 µM in data set [1] worked out at 31.3%.
In the case of `O=C(O)c1cccc(O)c1O` [Compound F2, 2,3-Dihydroxy benzoic acid], the inhibition at 100 µM in data set [1] came out at 93.3%.
For the compound `O=C(O)c1ccc2ccccc2c1O` [Compound F7, 1-Hydroxy-2-naphthoic acid], in data set [1], the inhibition at 100 µM was determined as 100%.
With `O=Cc1cccc(O)c1O` [Compound F9, 2,3-dihydroxy benzaldehyde], in data set [1], the inhibition at 100 µM was determined as 86.5%.
Same read-out and setting: with `O=C(O)c1coc2ccccc2c1=O` [Compound F10, Chromone-3-carboxylic acid] the figure was 100%.
Still for that read-out and setting: with `O=C(O)c1ccccc1O` [Compound F12, Salicylic acid] the figure was 87.4%.
Consider `O=CN(O)CCCP(=O)(O)O` [FSM, Fosmidomycin, reference compound], for which the inhibition at 100 µM in data set [1] is 100%.

The IC50 is the concentration needed to halve the response being measured. The term inhibition denotes the drop in the measured response relative to a control, in per cent. A word on the MIC: it is the least concentration at which growth counts as inhibited. By % Inhibition is commonly meant the drop in the measured response relative to a control, in per cent.
